According to ChEMBL document CHEMBL3297732, “Aryl-substituted aminobenzimidazoles targeting the hepatitis C virus internal ribosome entry site” (Bioorg Med Chem Lett, 2014):
The source made the active and inactive calls. The rule behind the calls is not given here.

These molecules were tested on Internal ribosome entry site (IRES) (assay: Non-specific binding affinity to cyanine dye-labeled HCV IRES subdomain 2a RNA assessed as precipitation of dye labeled RNA at 50 to 100 uM by FRET assay in presence of Mg2+). Settings: Hepacivirus hominis.

Activity | SMILES
Active | CN(C)CCOc1ccc2c(c1)nc(O)n2-c1ccccc1
Active | CN(C)CCCOc1ccc2nc(O)n(-c3ccc(N(C)C)cc3)c2c1
Active | CN(C)CCCOc1ccc2c(c1)nc(O)n2-c1ccccc1
Active | CN(C)CCCOc1ccc2c(c1)nc(NC(=O)c1ccccc1)n2-c1ccc(N(C)C)cc1

These molecules were tested against Internal ribosome entry site (IRES) (assay: Binding affinity to cyanine dye-labeled HCV IRES subdomain 2a RNA by FRET assay in presence of Mg2+). Settings: not given.
Set-up: species or system Hepacivirus hominis
Summary of the method: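 Binding to IIa RNA measured by triplicate titration in a FRET assay that tracks ligand-induced conformational capture of the dye-labeled RNA. EC50 taken from a single-site dose-response fit to the titration data, with standard error from the triplicates.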

EC50 | SMILES
> 500 µM | CN(C)CCOc1ccc2c(c1)nc(NC(=O)c1ccccc1)n2-c1ccccc1
160 µM | CN(C)CCCn1c(N)nc2ccc(Nc3cccnc3)cc21
> 500 µM | CN(C)CCCOc1ccc2c(c1)nc(NC(=O)c1ccccc1)n2-c1ccccc1
290 µM | CN(C)CCCn1c(N)nc2cccc(-c3cccc(N(C)C)c3)c21

More lines, now with the values behind:

SMILES | EC50
CN(C)CCCOc1ccc2c(c1)nc(N)n2-c1ccc(N(C)C)cc1 | 95 µM
CN(C)CCCn1c(N)nc2ccc(Nc3ccncc3)cc21 | 160 µM
CC(=O)Nc1nc2cc(OCCN(C)C)ccc2n1-c1ccccc1 | 100 µM
CN(C)c1cccc(-n2c(N)nc3ccc(Nc4cccnc4)cc32)c1 | 74 µM
CC(=O)Nc1nc2cc(OCCCN(C)C)ccc2n1-c1ccccc1 | 210 µM
CN(C)c1cccc(-n2c(N)nc3ccc(Nc4ccncc4)cc32)c1 | 100 µM
CN(C)CCCOc1ccc2nc(N)n(-c3cccc(N(C)C)c3)c2c1 | 120 µM
